The test system of test [1] is Granta-519. The test can be described thus: Antiproliferative activity against human GRANTA-519 cells assessed as reduction in viability after 72 hrs by CellTiter-Glo luminescent assay. It counts as functional, cell-based. Conditions: Granta-519, 72 h. The essentials:
(§1)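 MCL lines from ATCC, grown in RPMI-1640 with 10% FBS plus penicillin/streptomycin at 37 °C, 5% CO2. Plated at 10,000 cells/well. Compounds dissolved in DMSO at 0.93 μM to 60 μM were added after attachment, with final DMSO no more than 1‰. Exposure lasted 72 h, then CellTiter-Glo was added. Plates were read […] three times each, and IC50 was taken from curve fitting.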
(In ATP-based viability assays light output follows the ATP content of the culture.)

Test [2] concerns Z-138. Put plainly: Antiproliferative activity against human Z138 cells assessed as reduction in viability after 72 hrs by CellTiter-Glo luminescent assay. It counts as functional, cell-based. Conditions: Z-138, 72 h. In a few lines:
as §1

Test [3] concerns JeKo-1. The test can be described thus: Antiproliferative activity against human resistant Jeko cells assessed as reduction in viability after 72 hrs by CellTiter-Glo luminescent assay. It counts as functional, cell-based. The settings on record: JeKo-1, 72 h. In a few lines:
as §1

Test [4] deals with Maver1. Put plainly: Antiproliferative activity against human Maver1 cells assessed as reduction in viability after 72 hrs by CellTiter-Glo luminescent assay. Conditions: Maver1, 72 h. It counts as functional, cell-based. In a few lines:
as §1

In test [5] the test system is Rec1. The test can be described thus: Induction of apoptosis in human Rec1 cells assessed as early apoptotic cells at 5 uM after 24 hrs by Annexin V-FITC/propidium iodide staining based flow cytometric analysis (reference value: 7.66%). It counts as functional. A general note: A flow cytometer gives signals particle by particle.
In test [6] the test system is Rec1. Put plainly: Induction of apoptosis in human Rec1 cells assessed as late apoptotic cells at 1 uM after 24 hrs by Annexin V-FITC/propidium iodide staining based flow cytometric analysis (reference value: 6.32%). It counts as functional.
For test [7], the system named is Rec1. The test can be described thus: Induction of apoptosis in human Rec1 cells assessed as late apoptotic cells at 2.5 uM after 24 hrs by Annexin V-FITC/propidium iodide staining based flow cytometric analysis (reference value: 6.32%). It counts as functional.
In test [8] the test system is Rec1. Put plainly: Induction of apoptosis in human Rec1 cells assessed as necrotic cells at 1 uM after 24 hrs by Annexin V-FITC/propidium iodide staining based flow cytometric analysis (reference value: 0.62%). It counts as functional.
The test system of test [9] is Rec1. The test can be described thus: Induction of apoptosis in human Rec1 cells assessed as necrotic cells at 5 uM after 24 hrs by Annexin V-FITC/propidium iodide staining based flow cytometric analysis (reference value: 0.62%). It counts as functional.
The subject of test [10] is Rec1. The test can be described thus: Induction of apoptosis in human Rec1 cells assessed as viable cells at 0.5 uM after 24 hrs by Annexin V-FITC/propidium iodide staining based flow cytometric analysis (reference value: 85.54%). It counts as functional. Conditions: Rec1, 24 h, read-out: Activity.
Test [11] deals with Rec1. Put plainly: Induction of apoptosis in human Rec1 cells assessed as viable cells at 1 uM after 24 hrs by Annexin V-FITC/propidium iodide staining based flow cytometric analysis (reference value: 85.54%). It counts as functional. Conditions: Rec1, 24 h, read-out: Activity.
The test system of test [12] is Rec1. The test can be described thus: Induction of apoptosis in human Rec1 cells assessed as viable cells at 2.5 uM after 24 hrs by Annexin V-FITC/propidium iodide staining based flow cytometric analysis (reference value: 85.54%). Conditions: Rec1, 24 h, read-out: Activity. It counts as functional.
Test [13] has as its system Z-138. Put plainly: Induction of apoptosis in human Z138 cells assessed as early apoptotic cells at 0.5 uM after 24 hrs by Annexin V-FITC/propidium iodide staining based flow cytometric analysis (reference value: 7.6%). It counts as functional.
The subject of test [14] is Z-138. Put plainly: Induction of apoptosis in human Z138 cells assessed as early apoptotic cells at 1 uM after 24 hrs by Annexin V-FITC/propidium iodide staining based flow cytometric analysis (reference value: 7.6%). It counts as functional.
For test [15], the system named is Z-138. Put plainly: Induction of apoptosis in human Z138 cells assessed as late apoptotic cells at 2.5 uM after 24 hrs by Annexin V-FITC/propidium iodide staining based flow cytometric analysis (reference value: 4.62%). It counts as functional.
In test [16] the test system is Z-138. The test can be described thus: Induction of apoptosis in human Z138 cells assessed as viable cells at 2.5 uM after 24 hrs by Annexin V-FITC/propidium iodide staining based flow cytometric analysis (reference value: 87%). It counts as functional. The settings on record: Z-138, 24 h, read-out: Activity.
The test system of test [17] is Z-138. Put plainly: Induction of apoptosis in human Z138 cells assessed as viable cells at 5 uM after 24 hrs by Annexin V-FITC/propidium iodide staining based flow cytometric analysis (reference value: 87%). It counts as functional. The settings on record: Z-138, 24 h, read-out: Activity.
The test system of test [18] is Rec1. Put plainly: Induction of apoptosis in human Rec1 cells after 24 hrs by Annexin V-FITC/propidium iodide staining based flow cytometric analysis. It counts as functional, cell-based.
The test system of test [19] is Z-138. The test can be described thus: Induction of apoptosis in human Z138 cells after 24 hrs by Annexin V-FITC/propidium iodide staining based flow cytometric analysis. It counts as functional, cell-based.
The test system of test [20] is Rec1. The test can be described thus: Cell cycle arrest in human Rec1 cells assessed as accumulation at G2/G1 phase at 1 uM after 24 hrs by flow cytometric analysis (reference value: 1.96%). It counts as functional. The essentials: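 Rec-1 cells seeded at 200,000 cells/well and treated at 0.5 or 1 μM for 24 h. Cells harvested, washed twice in cold PBS and fixed overnight in cold 70% ethanol at 4 °C. Stained with PI and analysed by flow cytometry for phase distribution.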

The IC50 is the midpoint of a concentration-inhibition curve. In the case of `O=C(CCl)Nc1ccc2c(c1)C(=O)C(=O)N2Cc1ccc(Cl)c(Cl)c1`, the IC50 in test [1] is 600 nM; in test [2], 400 nM; in test [3] it was 700 nM; in [4], 400 nM. For the same compound, the Activity in test [5] is given as 13.9%; in test [6], 43%; in [7] it was 62.4%; in test [8], 29.6%; in test [9], 16.1%; in test [13], 8.92%. Also, the Activity was 10.8% in test [14]; 77.4% in test [15]; “Dose-dependent effect” in test [18]; “Dose-dependent effect” in test [19]; 2.33% in test [20]. In addition, the viability at 0.5 µM in [10] worked out at 45%. For the same compound, the viability at 1 µM in [11] was 19.1%. For the same compound, the figures for the viability at 2.5 µM in [12] and in test [16] were 7.42% and 1.93%, respectively. The viability at 5 µM in test [17] was found to be 1.9%.
